For series [1], the system named is Canis familiaris. Put plainly: Effect on ischemic arrhythmias was studied in dogs, by glass bead method. 60 mg/kg was administered perorally and percent sinus beats after compound administration, was reported. As to conditions: route oral. Format: functional, Canis lupus familiaris. In a few lines: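 Conscious dogs; ventricular arrhythmias induced by inserting a glass bead into a coronary artery, with marked arrhythmias persisting for 24 h. Compound given orally. Lead II ECG recorded continuously by telemetry. Percent sinus beats measured before and after dosing, and duration of effect in min recorded.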

For series [2], the system named is Canis familiaris. Nature of the series: Effect on ischemic arrhythmias was studied in dogs. 10 mg/kg was injected intravenously and percent sinus beats after compound administration, was reported. As to conditions: route intravenous. It is filed as functional, Canis lupus familiaris. In a few lines: (§1)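 Conscious dogs with ischemic ventricular arrhythmias persisting for 24 h after a glass bead was inserted into a coronary artery. Compound was given iv or orally. Lead II ECG recorded continuously by telemetry. Percent sinus beats taken before and after dosing, plus duration of effect (min).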

In series [3] the test system is Canis familiaris. Put plainly: Effect on ischemic arrhythmias was studied in dogs. 10 mg/kg was injected intravenously and percent sinus beats before compound administration, was reported. It is filed as functional, Canis lupus familiaris. As to conditions: route intravenous. The procedure, abridged:
as §1

The species entered for series [4] is Cavia porcellus. Put plainly: Maximal follow rate showing the contractile frequencies of atria to electrical stimulation 10 min after incubation with right atria of guinea pig. It is filed as functional. In a few lines: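 Isolated right atria driven by electrical stimulation (Dawes' method). Maximal follow rate, the highest contractile frequency the atria follow, measured as an index of refractory period 10 min after incubation with compound.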

Series [5] relates to Mus musculus. Put plainly: Compound was evaluated for ventricular extrasystole, 30 min before aconitine infusion, at a dose of 30 mg/kg, perorally administered in mice; S=significant antiarrhythmic effect. Also noted: dose 30 mg/kg. As to conditions: Heart. Format: functional, organism-based. The procedure, abridged:
(§2)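 Aconitine arrhythmia model in pentobarbital-anesthetized male mice (20-35 g). Test compound was given iv 3 min or po 30 min before continuous tail-vein infusion of aconitine (0.685 µg/min). Lead II ECG recorded; onset times of ventricular extrasystole (VES) and ventricular tachycardia (VT) were measured.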

For series [6], the system named is Mus musculus. Nature of the series: Compound was evaluated for ventricular tachycardia activity in intravenously administered mice, 3 min before aconitine infusion, at a dose of 10 mg/kg; S=significant antiarrhythmic effect. It is filed as functional, organism-based. The arrangement: dose 10 mg/kg. As to conditions: Heart. In a few lines:
as §2

Series [7] concerns Mus musculus. Put plainly: Compound was evaluated for ventricular tachycardia activity in perorally administered mice, 30 min before aconitine infusion, at a dose of 30 mg/kg; S=significant antiarrhythmic effect. Format: functional, organism-based. Also noted: dose 30 mg/kg. As to conditions: Heart. The procedure, abridged: as §2
Series [8] relates to Mus musculus. Nature of the series: Compound was evaluated for ventricular extrasystole activity, 3 min before aconitine infusion, at a dose of 10 mg/kg, intravenously administered in mice; S=significant antiarrhythmic effect. It is filed as functional, organism-based. Also noted: dose 10 mg/kg. As to conditions: Heart. In a few lines: as §2
Series [9] is described as follows: Lethal dose in mice (LD50) (following i.v. dosing). As to conditions: mouse, in vivo, iv.
The subject of series [10] is Canis familiaris. Put plainly: Effect on ischemic arrhythmias was studied in dogs, by glass bead method. 60 mg/kg was administered perorally and percent sinus beats before compound administration, was reported. As to conditions: route oral. Format: functional, Canis lupus familiaris. The procedure, abridged:
as §1

For series [11], the system named is Mus musculus. Nature of the series: Compound was evaluated for ventricular extrasystole activity, 3 min before aconitine infusion, at a dose of 30 mg/kg, intravenously administered in mice; S=significant antiarrhythmic effect. Format: functional, organism-based. Also noted: dose 30 mg/kg. As to conditions: Heart. In a few lines: as §2
In series [12] the test system is Mus musculus. Nature of the series: Compound was evaluated for ventricular tachycardia activity in intravenously administered mice, 3 min before aconitine infusion, at a dose of 1 mg/kg; S=significant antiarrhythmic effect. It is filed as functional, organism-based. The arrangement: dose 1 mg/kg. As to conditions: Heart. The procedure, abridged: as §2
The target of series [13] is Adrenergic receptor beta (Cavia porcellus). Put plainly: Beta adrenergic receptor blocking activity measured by the inotropic effect was determined 1 hr after pretreament of the right atria in guinea pig.
Series [14] shares this target. Nature of the series: Beta adrenergic receptor blocking activity measured by the chronotropic effect was determined 1 hr after pretreatment of the right atria in guinea pig.
The test system of series [15] is Canis familiaris. Put plainly: Effect on ischemic arrhythmias was studied in dogs, by glass bead method. 10 mg/kg was administered perorally and percent sinus beats after compound administration, was reported. Format: functional, Canis lupus familiaris. As to conditions: route oral. In a few lines: as §1
Series [16] concerns Canis familiaris. Nature of the series: Effect on ischemic arrhythmias was studied in dogs, by glass bead method. 10 mg/kg was administered perorally and percent sinus beats before compound administration, was reported. Format: functional, Canis lupus familiaris. As to conditions: route oral. The procedure, abridged:
as §1

The test system of series [17] is Canis familiaris. Nature of the series: Effect on ischemic arrhythmias was studied in dogs. 3 mg/kg was injected intravenously and percent sinus beats after compound administration, was reported. As to conditions: route intravenous. It is filed as functional, Canis lupus familiaris. In a few lines: as §1
In series [18] the test system is Canis familiaris. Put plainly: Effect on ischemic arrhythmias was studied in dogs. 3 mg/kg was injected intravenously and percent sinus beats before compound administration, was reported. Format: functional, Canis lupus familiaris. As to conditions: route intravenous. The procedure, abridged: as §1
Series [19] deals with Mus musculus. Nature of the series: Compound was evaluated for ventricular tachycardia activity in intravenously administered mice, 3 min before aconitine infusion, at a dose of 3 mg/kg; S=significant antiarrhythmic effect. It is filed as functional, organism-based. Also noted: dose 3 mg/kg. As to conditions: Heart. The procedure, abridged:
as §2

For series [20], the system named is Mus musculus. Nature of the series: Compound was evaluated for ventricular tachycardia activity in perorally administered mice, 30 min before aconitine infusion, at a dose of 10 mg/kg; S=significant antiarrhythmic effect. It is filed as functional, organism-based. Also noted: dose 10 mg/kg. As to conditions: Heart. The procedure, abridged:
as §2

For series [21], the system named is Mus musculus. Put plainly: Compound was evaluated for ventricular extrasystole, 3 min before aconitine infusion, at a dose of 3 mg/kg, intravenously administered in mice; S=significant antiarrhythmic effect. As to conditions: Heart.
Series [22] concerns Mus musculus. Put plainly: Compound was evaluated for ventricular extrasystole activity, 3 min before aconitine infusion, at a dose of 1 mg/kg, intravenously administered in mice; S=significant antiarrhythmic effect. As to conditions: Heart. The arrangement: dose 1 mg/kg. Format: functional, organism-based. The procedure, abridged: as §2
The subject of series [23] is Mus musculus. Nature of the series: Compound was evaluated for ventricular extrasystole activity, 30 min before aconitine infusion, at a dose of 10 mg/kg, perorally administered in mice; S=significant antiarrhythmic effect. As to conditions: Heart.
For series [24], the species on record is Canis familiaris. Nature of the series: Duration of ischemic arrhythmias in dogs determined in minutes.
Series [25] deals with Mus musculus. Put plainly: Compound was evaluated for ventricular extrasystole, 30 min before aconitine infusion, at a dose of 10 mg/kg, perorally administered in mice; S=significant antiarrhythmic effect. It is filed as functional, organism-based. Also noted: dose 10 mg/kg. As to conditions: Heart. The procedure, abridged:
as §2

“And” between values parts separate entries of the source, which are not always exact repeats. Equal values may be shown once.

Experimental findings from ChEMBL document CHEMBL1122721, “Synthesis and antiarrhythmic activity of new 1-[1-[2-[3-(alkylamino)-2-hydroxypropoxy]phenyl]vinyl]-1 H-imidazoles and related compounds” (J Med Chem, 1984) are described below.

In general, LD50 refers to the dose expected to kill half of the subjects tested. Read a low LD50 as a more toxic substance. With `CC(C)N(CCC(C(N)=O)(c1ccccc1)c1ccccn1)C(C)C` (configuration not stated) [DISOPYRAMIDE], the Sinus beats is recorded as 66.2% in series [1], 88.4% in series [2], 22.4% in [3] and 10.1% in series [10]. Also, in series [4], the Decrease worked out at 15.7%. Further, the Activity result in series [5], in series [6], in [7] and in series [8] was “Anti-arrhythmic” in each case. The LD50 in series [9] was determined as 30 mg/kg.

As a reminder, the pA2 is the negative logarithm of the molar antagonist concentration that doubles the agonist concentration needed for the same response. With `C=C(c1c(C)ccc(Cl)c1OCC(O)CNC(C)C)n1ccnc1` (configuration not stated), the Activity result in [11], in [12] and in [7] was “Anti-arrhythmic” throughout. Also, the pA2 in series [13] is given as 5.55; in series [14], 5.67.

`C=C(c1c(Cl)ccc(Cl)c1OCC(O)CNC(C)C)n1ccnc1` (configuration not stated): the Sinus beats in series [15] is recorded as 69.3%; in [16] it was 9.3%; in [17], 88.9%; in series [18], 5.8%. In addition, the Decrease in series [4] is 45.7%. Also, the Activity entry in [19], in series [20] and in series [21] was “Anti-arrhythmic” each time. In addition, the values for the pA2 in series [13] and in [14] were 5.29 and 4.86, respectively.

`C=C[C@H]1CN2CC[C@H]1C[C@@H]2[C@@H](O)c1ccnc2ccc(OC)cc12` [QUINIDINE]: the Sinus beats in [1] is listed as 58.3%; in series [2], 74.1%; in series [3], 14.1%; in [10], 4.2%. Moreover, the Decrease in series [4] was 26.4%. Also, the Activity result in series [5], in [6], in series [7] and in series [8] was “Anti-arrhythmic” throughout.

`C=C(c1c(C)c(C)cc(Cl)c1OCC(O)CNC(C)C)n1ccnc1` (configuration not stated) returned a Decrease in [4] of 29.8%. The Activity result in series [5], in series [12], in series [7] and in series [22] was “Anti-arrhythmic” throughout. In series [9], this compound had an LD50 of 15.5 mg/kg. Further, the pA2 in series [13] is recorded as 5.96; in series [14] it was 5.04.

Take `C=C(c1cc(Cl)ccc1OCC(O)CNC(C)(C)C)n1cccn1` (configuration not stated): the Sinus beats is 14.3% in series [17] and 1.8% in series [18]. This compound also yielded a Decrease in series [4] of 45.7%. Also, the Activity result in [19] and in series [23] was “Anti-arrhythmic” each time. Further, the LD50 in [9] came out at 32.5 mg/kg. Moreover, the pA2 was 6.99 in [13] and 6.9 in series [14].

For `C=C(c1c(Cl)ccc(Cl)c1OCC(O)CNCC(C)C)n1ccnc1` (configuration not stated), the Duration in series [24] is 60 min and 180 min. Moreover, the Sinus beats in series [15] turned out to be 44.8%; in series [16], 9.9%; in [17], 94.5%; in series [18] it was 6.5%. For the same compound, in series [4], the Decrease came to 34.9%. Besides, the Activity entry in [25], in series [12], in series [20] and in [22] was “Anti-arrhythmic” each time. The pA2 is recorded as 5.81 in series [13] and 4.89 in series [14].
